Assay results from ChEMBL document CHEMBL1817653, “Synthesis, structural, and biological evaluation of bis-heteroarylmaleimides and bis-heterofused imides” (Bioorg Med Chem, 2011).
Activity calls are given as the source filed them. No cut-off for these calls is given here.

Assays:
[1] = system: NCI-H460; assay: Selectivity ratio of IC50 for rat SMC to IC50 for human NCI-H460 cells
[2] = system: NCI-H460; assay: Cytotoxicity against human NCI-H460 cells after 3 days by cell counting analysis; assay type: functional, cell-based; settings: NCI-H460, 72 h
Method in brief: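 NCI-H460 cells in RPMI-1640 with 10% FCS are seeded at 8 × 10⁴ per 35-mm dish and exposed to compound (DMSO at most 1%) 24 h later. Cells are harvested after 72 h, trypsinized and counted with a Coulter counter. IC50 is derived by linear regression of log concentration versus logit.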

[3] = Cytotoxicity against RAOSMC after 3 days by cell counting analysis; settings: Rattus norvegicus, 72 h
Method in brief: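 Primary aortic SMCs from male Sprague–Dawley rats, passages 4–10, are seeded at 2 × 10⁵ per 35-mm dish in DMEM with 10% FCS. After 24 h they are arrested in 0.4% FCS for 72 h, then given 10% FCS plus compound (DMSO at most 1%) for 72 h at 37 °C. Cells are trypsinized and counted with a Coulter counter. IC50 is obtained by linear regression of log concentration versus logit.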

[4] = system: NCI-H460; assay: Cell cycle arrest in human NCI-H460 cells assessed as accumulation at G0/G1 phase at IC50 after 20 hrs using propidium Iodide staining by flow cytometry in presence of 10% fetal calf serum; assay type: functional
Method in brief: (§1)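 NCI-H460 cells are seeded at 2 × 10⁵ per 35-mm dish in RPMI with 10% FCS. After 24 h they are serum-starved in 0.4% FCS for 2 days, then restimulated with 10% FCS with or without compound at 37 °C. Cells are trypsinized, fixed in 62% ethanol and stained 30 min in the dark (5 µg/mL propidium iodide, RNase, 1% NP-40).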

[5] = target: DNA topoisomerase 2-alpha (Homo sapiens) (UniProt P11388); assay: Inhibition of topoisomerase 2-mediated relaxation of supercoiled pRYG DNA at 0.1 uM after 10 mins using ethidium bromide staining by agarose gel electrophoresis
DNA topoisomerase 2-alpha (Homo sapiens), sequence (P11388 whole entry): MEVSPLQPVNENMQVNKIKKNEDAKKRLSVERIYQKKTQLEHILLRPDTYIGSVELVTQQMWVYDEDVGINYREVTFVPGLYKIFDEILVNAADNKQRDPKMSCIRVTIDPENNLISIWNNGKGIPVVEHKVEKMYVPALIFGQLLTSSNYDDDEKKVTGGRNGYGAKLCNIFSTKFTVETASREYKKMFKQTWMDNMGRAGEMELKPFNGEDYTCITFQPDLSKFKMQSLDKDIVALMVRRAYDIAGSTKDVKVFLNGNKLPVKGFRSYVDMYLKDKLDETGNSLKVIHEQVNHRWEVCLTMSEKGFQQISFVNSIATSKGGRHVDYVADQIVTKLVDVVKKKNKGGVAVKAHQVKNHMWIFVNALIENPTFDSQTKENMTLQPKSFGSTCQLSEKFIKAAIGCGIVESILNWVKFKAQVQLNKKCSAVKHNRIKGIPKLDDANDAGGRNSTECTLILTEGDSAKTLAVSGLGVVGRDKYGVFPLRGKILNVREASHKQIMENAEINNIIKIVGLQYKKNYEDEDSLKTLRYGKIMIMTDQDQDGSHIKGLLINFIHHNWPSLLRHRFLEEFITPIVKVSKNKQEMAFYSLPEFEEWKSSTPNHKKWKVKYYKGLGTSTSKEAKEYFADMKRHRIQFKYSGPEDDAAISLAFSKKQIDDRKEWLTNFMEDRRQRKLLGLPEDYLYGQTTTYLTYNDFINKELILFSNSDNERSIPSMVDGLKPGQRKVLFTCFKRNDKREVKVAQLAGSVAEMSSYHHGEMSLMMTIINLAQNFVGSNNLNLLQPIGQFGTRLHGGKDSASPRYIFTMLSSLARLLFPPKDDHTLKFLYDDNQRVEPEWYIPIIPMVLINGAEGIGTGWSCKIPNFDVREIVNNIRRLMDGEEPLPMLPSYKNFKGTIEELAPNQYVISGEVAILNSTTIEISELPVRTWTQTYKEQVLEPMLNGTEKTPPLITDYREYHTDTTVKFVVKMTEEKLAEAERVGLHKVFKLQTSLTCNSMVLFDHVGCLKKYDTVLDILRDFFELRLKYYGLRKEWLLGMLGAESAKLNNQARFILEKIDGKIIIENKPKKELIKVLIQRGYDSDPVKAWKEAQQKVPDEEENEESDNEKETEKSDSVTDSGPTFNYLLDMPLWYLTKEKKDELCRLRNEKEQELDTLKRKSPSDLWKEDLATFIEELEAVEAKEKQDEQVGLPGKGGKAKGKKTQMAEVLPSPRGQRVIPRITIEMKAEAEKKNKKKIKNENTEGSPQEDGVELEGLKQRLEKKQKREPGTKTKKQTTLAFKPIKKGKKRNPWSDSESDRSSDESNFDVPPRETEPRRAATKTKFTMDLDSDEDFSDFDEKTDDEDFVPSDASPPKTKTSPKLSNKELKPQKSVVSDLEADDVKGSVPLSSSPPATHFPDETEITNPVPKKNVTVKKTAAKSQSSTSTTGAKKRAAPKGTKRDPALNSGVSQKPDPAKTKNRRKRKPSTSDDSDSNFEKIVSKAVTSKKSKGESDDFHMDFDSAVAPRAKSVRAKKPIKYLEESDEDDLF

[6] = system: NCI-H460; assay: Cell cycle arrest in human NCI-H460 cells assessed as accumulation at G2/M phase at IC50 after 20 hrs using propidium Iodide staining by flow cytometry in presence of 10% fetal calf serum; assay type: functional; method in brief: as §1
[7] = system: Nucleic Acid; assay: Binding affinity to supercoiled pRYG DNA at 0.1 uM after 10 mins by agarose gel electrophoresis; assay type: nucleic-acid assay
[8] = system: NCI-H460; assay: Cell cycle arrest in human NCI-H460 cells assessed as accumulation at sub-G0/G1 phase at IC50 after 20 hrs using propidium Iodide staining by flow cytometry in presence of 10% fetal calf serum; assay type: functional, cell-based
[9] = system: NCI-H460; assay: Cell cycle arrest in human NCI-H460 cells assessed as accumulation at S phase at IC50 after 20 hrs using propidium Iodide staining by flow cytometry in presence of 10% fetal calf serum; assay type: functional; method in brief: as §1
[10] = system: NCI-H460; assay: Antitumor activity against human NCI-H460 cells xenografted in athymic Swiss nude mouse assessed as tumor growth inhibition at 10 mg/kg, iv administered 2 days after tumor implantation for every 4th day for four times; assay type: functional, organism-based; parameters: dose 10 mg/kg
Method in brief: (§2)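 NCI-H460 tumor fragments are implanted s.c. in both flanks of athymic nude mice on day 0. Dosing is i.v. on days 2, 6, 10 and 14 (q4dx4) in 10% DMSO in water, with vehicle-only controls. Tumor diameters are measured twice weekly by caliper. Tumor weight in treated mice is compared with controls by unpaired two-tailed Student's t-test.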

[11] = system: Mus musculus; assay: Toxicity in human […] cells xenografted in athymic Swiss nude mouse at 16.9 mg/kg, iv administered 2 days after tumor implantation for every 4th day for four times; assay type: organism-based; parameters: dose 16.9 mg/kg, route intravenous; settings: in vivo, 48 h
[12] = system: NCI-H460; assay: Antitumor activity against human NCI-H460 cells xenografted in athymic Swiss nude mouse assessed as tumor growth inhibition at 16.9 mg/kg, iv administered 2 days after tumor implantation for every 4th day for four times; assay type: functional, organism-based; parameters: dose 16.9 mg/kg; method in brief: as §2

| SMILES | IC50 [2] [µM] | IC50 [3] [µM] | further results |
| --- | --- | --- | --- |
| O=C1c2c(c3sccc3c3ccoc23)C(=O)N1CCNCCCNCCN1C(=O)c2c(c3sccc3c3ccoc23)C1=O | 0.07 | > 30 | Ratio IC50 [1]: 500 |
| O=C1C(c2ccco2)=C(c2cccs2)C(=O)N1CCNCCCNCCN1C(=O)C(c2ccco2)=C(c2cccs2)C1=O | 0.5 | 3.5 | – |
| O=C1C(c2cccs2)=C(c2cccs2)C(=O)N1CCNCCCNCCN1C(=O)C(c2cccs2)=C(c2cccs2)C1=O | 4.3 | 1.3 | – |
| O=C1C(c2ccccc2)=C(c2ccccc2)C(=O)N1CCNCCCNCCN1C(=O)C(c2ccccc2)=C(c2ccccc2)C1=O | 1.2 | 0.62 | – |
| Cn1cccc1C1=C(c2cccs2)C(=O)N(CCNCCCNCCN2C(=O)C(c3cccs3)=C(c3cccn3C)C2=O)C1=O | 3.4 | 1.8 | – |
| O=C1C(c2cccs2)=C(c2c[nH]c3ccccc23)C(=O)N1CCNCCCNCCN1C(=O)C(c2cccs2)=C(c2c[nH]c3ccccc23)C1=O | 4.2 | 4.7 | – |
| Cn1cccc1C1=C(c2c[nH]c3ccccc23)C(=O)N(CCNCCCNCCN2C(=O)C(c3c[nH]c4ccccc34)=C(c3cccn3C)C2=O)C1=O | 3.9 | 16.5 | – |
| O=C1C(c2cccs2)=C(c2cccs2)C(=O)N1CCCN1CCN(CCCN2C(=O)C(c3cccs3)=C(c3cccs3)C2=O)CC1 | > 30 | > 30 | – |
| O=C1c2cccc3cccc(c23)C(=O)N1CCNCCCNCCN1C(=O)c2cccc3cccc(c23)C1=O [ELINAFIDE] | 0.008 | 0.012 | Activity [4]: 68.4%; Ratio IC50 [1]: 1.5; inhibition [5]: Active; Activity [6]: 18.15%; Activity [7]: Active; Activity [8]: inactive; Activity [9]: 13.44% |
| Cn1cccc1C1=C(c2ccco2)C(=O)N(CCNCCCNCCN2C(=O)C(c3ccco3)=C(c3cccn3C)C2=O)C1=O | 0.65 | 0.73 | – |
| O=C1C(c2ccccc2)=C(c2c[nH]c3ccccc23)C(=O)N1CCNCCCNCCN1C(=O)C(c2ccccc2)=C(c2c[nH]c3ccccc23)C1=O | 3.9 | 1 | – |
| O=C1c2c(c3ccccc3c3ccccc23)C(=O)N1CCNCCCNCCN1C(=O)c2c(c3ccccc3c3ccccc23)C1=O | 0.4 | 0.23 | – |
| Cn1ccc2c3ccoc3c3c(c21)C(=O)N(CCNCCCNCCN1C(=O)c2c(c4c(ccn4C)c4ccoc24)C1=O)C3=O | 0.003 | 0.09 | TGI [10]: inactive; Activity [4]: 76.63%; inhibition [5]: Active; Activity [6]: 12.81%; Activity [7]: Active; Activity [11]: Non-toxic; Activity [8]: inactive; TGI [12]: Active; Activity [9]: 10.56% |
